Data taken from PubChem BioAssay.
Active and inactive are the calls of the source.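 The calls were made as follows, unless noted: active = inhibition at or above 50% at 10 µM; inactive = inhibition below 50%.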

Columns and labels:
[1] = inhibitors of TNFa-induced NFkB p65 translocation, primary screen, imaging, HUVEC, MLSMR starter and 10KST1 sets (AID 438;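 active = inhibition above 20% together with a positive visual image hit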;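 also: compound added about 3h40 before a 20 min TNFalpha stimulation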;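 as to inhibition: signal is the nuclear over cytoplasmic p65 intensity ratio per well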); conditions: HUVEC TNFa-induced p65 nuclear translocation; cell count: measured here: nuclei count (cytotoxicity indicator), at 2.08 µM; inhibition: at 2 µM, stronger effect = higher value, 0% TNFa-plus-vehicle, 100% no-TNFa wells
[2] = reduction of polyQ htt aggregates in cells – imaging, exon1htt(103Q)mCFP cells, high-content imaging, primary screen (AID 483;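 active = visual image review flags a hit and inhibition of aggregation exceeds 20%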;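 also: compound exposure lasted 3 days before fixation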;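 as to nuclei count: percent of the per-plate median nuclei count of sample wells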); conditions: exon1htt(103Q)mCFP cell line, aggregate imaging, at 2 µM; inhibition of aggregation: stronger effect = higher value; nuclei count: measured here: cell count, toxicity
[3] = endothelial E-selectin expression blockers – imaging, HUVEC, immunofluorescence, MLSMR starter and 10KST1 sets, primary screen (AID 487;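 active = visually confirmed hit in the image check and inhibition above 20%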;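 as to inhibition: signal is fraction of cell area covered by stained E-selectin grains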;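 as to nuclei count: 100% = median nuclei count of all wells on the same plate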); conditions: HUVEC TNFalpha-induced E-selectin immunofluorescence imaging, at 2 µM; inhibition: stronger effect = higher value; nuclei count: measured here: cell number, toxicity
[4] = target: Voltage-gated potassium channel subunit beta-2 (Rattus norvegicus) (UniProt P62483); experiment: inhibitors of rat Kvbeta2 reductase activity – biochemical, NADPH fluorescence, primary screen (AID 622;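 active = fluorescence slope higher than the sample average by over 3 SD, cut at about -0.22 in these data, passing the limit was not always enough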;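 also: slope of raw intensity against log time taken from 70 to 1610 s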); conditions: recombinant KvBeta, 4-cyanobenzaldehyde reduction, at 10 µM, stronger effect = higher value
[5] = target: Voltage-gated potassium channel subunit beta-2 (Rattus norvegicus) (UniProt P62483); experiment: enhancers of rat Kvbeta2 NADPH turnover – biochemical, NADPH fluorescence, primary screen (AID 623;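 active = NADPH fluorescence slope more negative than the mean of all samples by about 3 SD, 99.7% confidence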;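 also: fluorescence intensity change per second fitted from 20 to 320 s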); conditions: Recombinant KvBeta, NADPH fluorescence decrease slope, 10 min; at 10 µM; stronger effect = lower value
[6] = target: Muscarinic acetylcholine receptor M4 (Homo sapiens) (UniProt P08173); experiment: M4-linked GIRK flux change, two-sided – cell-based, HEK293 M4/GIRK, thallium flux, BTC-AM, M4 allosteric agonist project, primary screen (AID 625;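 active = fluorescence slope after compound addition differing from the mean of all tested samples at 99.7% confidence, mostly higher but some lower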;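 also: thallium influx through GIRK channels coupled to M4 in HEK293 cells with BTC-AM dye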); conditions: at 10 µM, actives lie on both sides
Method in brief: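 Material: HEK293 cells with M4 receptor and GIRK channels; Times: cells overnight at 37 °C, BTC-AM loading 1 h, reads 2 min total; Technique: kinetic BTC-AM fluorescence sampled at 1 Hz, 10 s pre-addition baseline; Read-out basis: slope over 15–24 s of trace normalized to starting intensity; Controls: carbachol positive, DMSO negative.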

[7] = blockers of RIG-like receptor reporter activation – cell-based, Sendai virus stimulus, luciferase, 10K MLSCN set, TLR/RLR signaling modifier project, primary screen (AID 602276); conditions: HEK293 RL24 IRF3 luciferase reporter, at 10 µM, stronger effect = higher value;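 also: firefly luciferase from ISG56 promoter only with Renilla not read in this screen; 0% = Sendai virus plus DMSO and 100% = medium plus DMSO without virus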
[8] = TLR3 IRF3 reporter activation blockers – cell-based, poly I:C stimulus, luciferase, 10K MLSCN set, primary screen (AID 602277;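 active = inhibition of the reporter signal at or above 50%; inactive = inhibition below 50%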); conditions: HEK293-TLR3 RL24 IRF3 luciferase reporter, at 10 µM, stronger effect = higher value

Sequence of Muscarinic acetylcholine receptor M4 (Homo sapiens) (P08173 whole entry, looked up): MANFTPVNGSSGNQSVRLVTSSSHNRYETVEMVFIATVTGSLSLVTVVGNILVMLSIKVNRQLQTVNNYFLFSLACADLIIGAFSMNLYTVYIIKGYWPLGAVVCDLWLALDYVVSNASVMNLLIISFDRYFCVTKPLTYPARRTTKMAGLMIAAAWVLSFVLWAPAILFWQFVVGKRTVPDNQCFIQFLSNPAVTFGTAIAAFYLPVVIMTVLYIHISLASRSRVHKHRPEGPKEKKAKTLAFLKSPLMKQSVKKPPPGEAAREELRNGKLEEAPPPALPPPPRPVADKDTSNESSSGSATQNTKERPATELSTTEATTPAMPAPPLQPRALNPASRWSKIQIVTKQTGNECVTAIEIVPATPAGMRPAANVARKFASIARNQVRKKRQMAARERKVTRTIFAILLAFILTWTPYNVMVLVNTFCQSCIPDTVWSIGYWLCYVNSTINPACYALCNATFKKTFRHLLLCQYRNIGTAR
Sequence of Voltage-gated potassium channel subunit beta-2 (Rattus norvegicus) (P62483 whole entry, looked up): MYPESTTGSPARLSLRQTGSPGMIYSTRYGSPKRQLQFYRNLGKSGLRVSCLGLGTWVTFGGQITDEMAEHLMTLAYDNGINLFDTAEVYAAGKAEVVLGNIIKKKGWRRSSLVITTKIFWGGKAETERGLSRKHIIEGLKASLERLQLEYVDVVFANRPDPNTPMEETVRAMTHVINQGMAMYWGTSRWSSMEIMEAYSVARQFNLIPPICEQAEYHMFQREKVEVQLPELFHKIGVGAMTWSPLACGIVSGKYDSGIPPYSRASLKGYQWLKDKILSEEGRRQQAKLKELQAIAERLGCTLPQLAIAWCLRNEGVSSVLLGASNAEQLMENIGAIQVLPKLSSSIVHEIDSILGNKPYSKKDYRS

SMILES | cell count [1] | inhibition [1] | inhibition of aggregation [2] | nuclei count [2] [%] | inhibition [3] | nuclei count [3] [%] | fluorescence slope [4] | NADPH fluorescence slope [5] | fluorescence slope [6] | inhibition [7] | inhibition [8]
Cc1cccc(C)c1NC(=O)N1CCN(C2CCCCC2)CC1 | 364 | 1.2% (inactive) | -2% (inactive) | 106 | -8.3% (inactive) | 106 | -0.578 (inactive) | -3.9e-05 (inactive) | 0.00564 (inactive) | -1.81% (inactive) | 18.1% (inactive)
CC(c1ccco1)N(C(=O)COc1ccc(Cl)cc1Cl)c1ccccn1 (centres undefined) | 720 | 2.4% (inactive) | -4.8% (inactive) | 96 | -108% (inactive) | 119 | -0.466 (inactive) | -6.4e-05 (inactive) | 0.00469 (inactive) | 2.26% (inactive) | -73.7% (inactive)
O=C(O)C1CCCN1C(=O)Nc1ccc(F)cc1 (centres undefined) | 543 | -32.6% (inactive) | 13.6% (inactive) | 91.3 | -32.7% (inactive) | 98.5 | -0.301 (inactive) | -4.9e-05 (inactive) | 0.00613 (inactive) | 8.17% (inactive) | 10.2% (inactive)
CC(C)(C)OC(=O)N1CCN(c2ccc(NC(=O)c3cc4ccccc4oc3=O)cc2)CC1 | 409 | 4.4% (inactive) | -4.1% (inactive) | 110 | -52.6% (inactive) | 107 | -0.582 (inactive) | -4.9e-05 (inactive) | 0.0076 (inactive) | 16.2% (inactive) | -11.3% (inactive)
Cc1c(C(=O)O)sc2nc3n(c(=O)c12)CCC(C)CC3 (centres undefined) | 621 | -10.5% (inactive) | -7.7% (inactive) | 113 | -29.1% (inactive) | 110 | -0.442 (inactive) | 6.7e-05 (inactive) | 0.00587 (inactive) | 6.81% (inactive) | 11.1% (inactive)
Cc1ccc(OC(=O)NC2CCS(=O)(=O)C2)cc1C (centres undefined) | 395 | -0.3% (inactive) | -6.1% (inactive) | 98.6 | -107% (inactive) | 116 | -0.617 (inactive) | -2.5e-07 (inactive) | 0.00398 (inactive) | 12.7% (inactive) | 17.3% (inactive)
Cc1ccc(-c2cc(C(F)F)nc(N3CCC(C)CC3)n2)cc1 | 653 | -35.4% (inactive) | -11.6% (inactive) | 102 | -81.9% (inactive) | 117 | -0.432 (inactive) | -1.2e-05 (inactive) | 0.00777 (inactive) | 4.72% (inactive) | -1.99% (inactive)
CCOC(=O)c1[nH]c2ccc(C)cc2c1N=C(C)N(C)C | 579 | 5.2% (inactive) | -6.9% (inactive) | 100 | -27.2% (inactive) | 108 | -0.563 (inactive) | -6e-05 (inactive) | 0.00488 (inactive) | 20.7% (inactive) | 21.2% (inactive)
CCC(=O)Nc1ccc(NC(=O)CSc2nnnn2C(C)C)cc1 | 667 | -8.1% (inactive) | -6% (inactive) | 74.9 | -74.4% (inactive) | 129 | -0.461 (inactive) | -4.3e-05 (inactive) | 0.00465 (inactive) | 14.9% (inactive) | 16.2% (inactive)
Cc1ccc(NC(=O)COc2nc(C)cs2)cc1 | 400 | 4.5% (inactive) | -3.7% (inactive) | 100 | -48.8% (inactive) | 108 | -0.555 (inactive) | -5e-05 (inactive) | 0.00704 (inactive) | 6.37% (inactive) | 9.54% (inactive)
COCCCn1c2nc3ccccc3nc2c2c(=O)n(-c3ccccc3OC)cnc21 | 334 | 6.3% (inactive) | -5.4% (inactive) | 98.2 | 16.9% (inactive) | 102 | -0.457 (inactive) | 4.9e-05 (inactive) | 0.0045 (inactive) | -1.7% (inactive) | -9.3% (inactive)
CC1CCN(CC(O)COC2CCC(C(C)(C)C)CC2)CC1 (centres undefined) | 719 | -6.8% (inactive) | 1.9% (inactive) | 118 | -11.7% (inactive) | 111 | -0.453 (inactive) | -0.000251 (inactive) | 0.00347 (inactive) | 6.5% (inactive) | -5.56% (inactive)
CC1(C)NC(=O)N(CCCOc2ccc(Br)cc2Cl)C1=O | 278 | -10% (inactive) | -8.8% (inactive) | 110 | -4.9% (inactive) | 119 | -0.458 (inactive) | -2.9e-06 (inactive) | 0.00559 (inactive) | -28.8% (inactive) | -113% (inactive)
O=C(CN1C(=O)c2cccc3cccc1c23)N1CCN(c2ccccc2)CC1 | 512 | -50% (inactive) | 2.8% (inactive) | 108 | -27.9% (inactive) | 101 | -0.127 (inactive) | -6.1e-06 (inactive) | 0.00738 (inactive) | -2.31% (inactive) | 2.78% (inactive)
